Screening results as filed in PubChem.
CAL PDZ FP-1: untagged CAL PDZ binding inhibitors, primary screen, biochemical, fluorescence polarization, HTS; inhibition, % at 24.9 µM; purified CAL PDZ, TMR-peptide fluorescence polarization, 1 h; 0.92% of 300,000 active; Golgi-associated PDZ and coiled-coil motif-containing protein (Homo sapiens), Q9HD26;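 active = mean inhibition of at least 30% with at least half of replicates also reaching 30%; inconclusive = no clear call, values can overlap the other calls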
dFosB act-1: activators of delta FosB homodimer, primary screen, biochemical, fluorescence polarization, TAMRA-CDK5 oligo, single point | Protein FosB (Mus musculus), P13346 | activation, % at 25 µM | AID 493131, 2011 | purified delta FosB; percent of positive-control signal above neutral wells | 0.99% of 340,000 active;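 active = mean activation above about 17%, with every replicate also reaching it, limit read from the data, passing the limit was not always enough; inconclusive = only one of the two conditions met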
SR-BI uptake up: activators of SR-BI mediated DiI-HDL uptake, primary screen, ldlA[mSR-BI] CHO cells, DiI fluorescence; activation, % at 12.5 µM; 0.096% of 320,000 active; 3 h; 100 = double the neutral-control signal;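 active = mean replicate activation of at least 60% and every replicate at or above 60%; inconclusive = mean or all-replicate condition met, but not both; inactive = mean below 60% and not all replicates reaching 60%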
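Material: SR-BI-overexpressing, LDLR-lacking CHO cells | Dosing: Single compound concentration, delivered by pin transfer | Probe or stimulus: Labelled HDL, 10 µg/mL | Signal: Bottom-read cell fluorescence after medium removal, ex 550/em 595 nm | Schedule: 3 h, 37 °C | Evaluation: HDL uptake via cellular fluorescence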
SR-BI HDL uptake: inhibitors of SR-BI mediated HDL lipid uptake, primary screen, ldlA[mSR-BI] cells, fluorescence, single point. ldlA[mSR-BI] CHO cells, DiI-HDL uptake fluorescence, 3 h. 0.96% of 320,000 active. inhibition, % at 12.5 µM. AID 488896, 2010;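 active = mean replicate inhibition of at least 70% and a set share of replicates each scoring 70 or more; inconclusive = meets just one of the two criteria; inactive = fails both criteria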
Target sequence (Q61009 whole entry, looked up): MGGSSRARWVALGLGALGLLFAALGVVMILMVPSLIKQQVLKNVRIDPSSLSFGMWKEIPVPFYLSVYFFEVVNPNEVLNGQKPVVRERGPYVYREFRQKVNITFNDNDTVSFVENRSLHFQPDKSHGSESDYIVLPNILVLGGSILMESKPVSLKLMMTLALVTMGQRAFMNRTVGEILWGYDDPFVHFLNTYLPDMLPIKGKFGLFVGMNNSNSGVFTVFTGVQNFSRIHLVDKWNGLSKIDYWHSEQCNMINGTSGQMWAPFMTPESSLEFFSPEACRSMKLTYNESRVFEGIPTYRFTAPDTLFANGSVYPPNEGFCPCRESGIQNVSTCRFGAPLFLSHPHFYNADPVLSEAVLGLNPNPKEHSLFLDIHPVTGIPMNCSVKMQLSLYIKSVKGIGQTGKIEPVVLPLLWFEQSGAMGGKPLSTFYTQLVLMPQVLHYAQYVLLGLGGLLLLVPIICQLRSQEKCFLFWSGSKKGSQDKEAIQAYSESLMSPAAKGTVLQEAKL
CAL PDZ FP-2: CAL PDZ peptide-binding inhibitors, primary screen, biochemical, fluorescence polarization, Cer-tagged CAL PDZ, HTS; Golgi-associated PDZ and coiled-coil motif-containing protein (Homo sapiens), Q9HD26; purified CAL PDZ, TMR-peptide fluorescence polarization, 1 h; inhibition, % at 20 µM; 0.02% of 330,000 active;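 active = highest replicate inhibition of at least 40%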
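Material – purified CerCALP PDZ construct · Detection – FP readout, S and P plane fluorescence · Measure – percent inhibition from loss of millipolarization · Controls – unlabelled peptide for full inhibition, DMSO wells as neutral · Probe or stimulus – TMR-labelled reporter peptide T*-PRC34 bound in PDZ groove · Times – 1 h at RT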
dFosB act-2: activators of mouse delta FosB DNA binding, confirmation, biochemical, fluorescence polarization, TAMRA-CDK5 oligo, cherry-picked samples | 2,400 tested, under 10 active | activation, % at 24.9 µM | purified delta FosB; normalised: neutral wells 0, positive control 100 | AID 588690, 2011 | shares compounds with dFosB act-1;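 active = highest replicate activation at or above 34% and every replicate reaching that threshold; inconclusive = meets only one of the two criteria; inactive = meets neither criterion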;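 note: higher polarization means more probe DNA bound by delta FosB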
A number is an active result; i = inactive; ? = inconclusive; nt = not tested or not shown. Hits are enriched below; roughly 2.8% of the tested compounds scored in any of these assays.

SMILES | CAL PDZ FP-1 | dFosB act-1 | SR-BI uptake up | SR-BI HDL uptake | CAL PDZ FP-2 | dFosB act-2
CCOc1ccccc1/C=C/c1onc(C)c1S(=O)(=O)N1CCC(C(=O)NC)CC1 | nt | i | i | ? | i | nt
C=CC[C@]12C[C@@H](OC)C(=O)C=C1O[C@@H](c1ccc(OC)c(OC)c1)[C@H]2C | i | i | i | i | i | nt
Cc1cccc(NC(=O)CCCn2c(=S)[nH]c3ccccc3c2=O)c1 | i | 24.9 | i | i | i | i
CCOC(=O)c1c(C)[nH]c(C)c1C(=O)CSc1nnc(-c2cc(OC)c(OC)c(OC)c2)o1 | i | 33 | i | i | i | i
COc1ccccc1-c1sc2ccccc2c1-c1ccc(OCCN2CCCCC2)cc1 | i | ? | i | i | i | nt
C/C(=N\NC(=O)c1ccc2c(c1)OCO2)c1ccc(C(=O)O)s1 | i | i | i | i | i | nt
CN(C)c1nc(NCc2ccccc2)nc(N/N=C/c2cccc(Br)c2)n1 | i | 57.3 | i | i | i | i
CCCn1c(N)c(N(CCOC)C(=O)c2cc3ccccc3cc2OC)c(=O)[nH]c1=O | i | i | i | i | i | nt
COc1ccccc1OCCCCn1c(C(C)O)nc2ccccc21 (stereo not drawn) | i | i | i | i | i | nt
COc1ccc(Cn2c(SCc3ccccc3C)nc3cc(OC)c(OC)cc3c2=N)cc1 | i | 45 | i | i | i | i
Cc1cc(C)c2sc(N(CCCN(C)C)C(=O)CN3C(=O)c4ccccc4C3=O)nc2c1 | i | 31 | nt | nt | i | i
COc1cc(S(=O)(=O)Nc2ccc(C)cc2)ccc1N=Cc1c(C)c(C#N)c(=O)n(C)c1O | i | 127.6 | i | i | i | i
CNC(=S)Nc1cccc(C(=O)OC)c1 | nt | i | i | i | i | nt
O=C(Nc1cccc(-c2cn3cccnc3n2)c1)c1ccc(Br)o1 | i | 19 | i | i | i | i
CCc1ccc(OCC(=O)NNC(=O)Cc2c(F)cccc2Cl)cc1 | i | 29 | i | i | i | i
CCOc1ccc(NC(=O)CCC(=O)c2ccc(OC)cc2)cc1 | i | i | i | i | i | nt
O=C(CCCC(=O)Nc1ccccc1Br)N/N=C/c1c(F)cccc1Cl | i | 27 | i | i | i | i
O=C(COc1ccc(NC(=O)c2ccccc2)cc1)c1ccccc1 | i | i | i | i | i | nt
O=C(COC(=O)Cc1ccc(F)cc1)NC1CCCCCC1 | i | i | i | i | i | nt
Nc1ccccc1SC1CC(=O)N(c2ccc(Cl)c(Cl)c2)C1=O (stereo not drawn) | i | 27 | i | i | i | i
Cc1cc(NC(=O)c2cncc(Br)c2)ccc1NC(=O)c1cc2ccccc2o1 | i | 58 | i | 97 | i | i
O=C(NC1CCCCC1)C(c1ccc2ncccc2c1)N(Cc1ccc2c(c1)OCO2)C(=O)c1ccc2c(c1)OCCO2 (stereo not drawn) | i | i | i | i | i | nt
CSc1ccc(NC(=O)NCc2cccnc2)cc1 | i | i | i | i | i | nt
Cc1ccsc1C(=O)OCC(=O)NCc1ccc(Cl)cc1 | i | i | i | i | i | nt
CCn1nc(NC(=O)c2ccccn2)c2cc3cc(C)ccc3nc21 | i | 21 | i | i | i | i
SMILES | CAL PDZ FP-1 | dFosB act-1 | SR-BI uptake up | SR-BI HDL uptake | CAL PDZ FP-2 | dFosB act-2
Cc1cccc(C)c1NC(=O)CN1C(=O)CCSc2ccc(S(=O)(=O)N3CCCC3)cc21 | i | 48 | i | i | i | i
Cc1ccc(S(=O)(=O)Nc2cc(=O)[nH]c(SCc3ccc(Cl)cc3)n2)cc1 | i | i | i | i | i | nt
COc1cc(OC)c2nc(C)c3c(c2c1)N(c1ccc(O)cc1)CC3 | i | 47 | i | i | i | i
CCOC(=O)c1oc2ccccc2c1COC(=O)CNC(=O)c1cccc(C)c1 | nt | i | nt | i | i | nt
COc1cc(OC)c(N(C)S(=O)(=O)c2cccc(C(=O)Nc3nnc(C4CC4)s3)c2)cc1Cl | i | 63 | nt | nt | i | i
O=C1C2=C(NC(=S)NC2c2ccc(Cl)cc2)NC(c2ccc(Cl)cc2)N1c1ccc(Cl)cc1 (stereo not drawn) | i | 82.1 | i | i | i | i
Cc1ccc(CNC(=O)c2ccc(NC(=O)CCS(=O)(=O)c3cccs3)cc2)cc1 | i | 20 | i | i | i | i
CN(C)S(=O)(=O)c1ccc(N2CCCC2)c(C(=O)NNC(=O)c2ccccc2)c1 | nt | i | i | i | i | nt
Cc1cc(C=O)c(C)n1-c1ccc(Oc2ccc([N+](=O)[O-])cn2)cc1 | i | i | i | i | i | nt
CC(=O)NC(=O)c1ccc(-c2ccc(Cl)cc2)o1 | i | 26 | i | i | i | i
C=CCNC(=O)/C(=C/c1cn(-c2ccccc2)nc1-c1cccc([N+](=O)[O-])c1)NC(=O)c1ccccc1 | i | 19 | i | i | i | i
Cc1ccc(C(=O)NCCNc2nc3cc(C)c(C)cc3cc2C)cc1 | i | 41 | i | i | i | i
CCc1ccc(CNC(=O)C2CCN(S(=O)(=O)N3CCCC3)CC2)cc1 | i | i | i | i | i | nt
Cc1ccc(C)c(NC(=O)CN(C)C(=O)c2cc3c(s2)CCCCC3)c1 | nt | i | i | i | i | nt
Cc1cc(SCC(=O)N/N=C/c2ccc(C(=O)O)cc2)nc2ccccc12 | i | i | i | i | i | nt
O=C(COc1ccc(Cl)cc1Cl)Nc1ccc(-c2ccc(N3CCOCC3)nn2)cc1 | i | 41.9 | i | i | i | i
CC(=O)Nc1ccc(C(=O)Nc2cccc(-c3cnc4ccccc4n3)c2)cc1 | i | 24 | i | i | i | i
C=CCC1CCC/C(=N\NS(=O)(=O)c2ccc(C)cc2)C1 (stereo not drawn) | i | i | i | i | i | nt
O=C(Nc1ccccc1)Nc1nc(-c2ccccc2)cs1 | i | i | ? | i | i | nt
Cc1ccc(SCC(=O)Nc2cccc(S(=O)(=O)N3CCOCC3)c2)cc1C | i | i | i | i | i | nt
CCc1nnc(NC(=O)c2cccc(S(=O)(=O)N3CCc4ccccc43)c2)s1 | i | 34 | i | i | i | i
O=C(N/N=C/c1ccc(OC(=O)c2ccc(Br)cc2)cc1)c1ccncc1 | nt | 90 | nt | nt | i | i
C=CCN1C(=O)c2ccc(C(=O)N(CC)CC(=O)Nc3cc(Cl)ccc3C)cc2C1=O | i | i | i | i | i | nt
O=C(COC(=O)C1=COCCO1)Nc1ncc(C(F)(F)F)cc1Cl | i | i | i | i | i | nt
CCN(CC)S(=O)(=O)c1ccc(OC)c(NC(=O)c2cccc(C)c2[N+](=O)[O-])c1 | nt | i | i | i | i | nt
